Measurements: ChEMBL document CHEMBL1649319, “In vitro antifungal activities of isavuconazole and comparators against rare yeast pathogens” (2010)
≈ marks a conversion by molar mass, not a printed value.

What was measured:
Assay type in all cases: functional
[1] = Antifungal activity against Trichosporon jirovecii after 48 hrs by Etest; conditions: Cutaneotrichosporon jirovecii
Method in brief: (§1)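 Etest on 2% glucose-RPMI agar. Yeast suspensions were swabbed across the plates and strips applied, then incubated at 35°C for 48 h. MIC was the lowest concentration where the elliptical inhibition zone border met the strip scale. Each reading was raised to the next 2-fold dilution on the CLSI scale and converted to log2. Isolates were revived from −70°C stocks on potato dextrose or Sabouraud agar.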

Magnusiomyces capitatus [2] = experiment: Antifungal activity against Dipodascus capitatus after 48 hrs by Etest; method in brief: as §1
Rhodotorula mucilaginosa [3] = experiment: Antifungal activity against Rhodotorula mucilaginosa after 7 days by broth microdilution method; conditions: 168 h
Magnusiomyces capitatus [4] = experiment: Antifungal activity against Dipodascus capitatus after 4 days by Etest; conditions: 96 h
Magnusiomyces capitatus [5] = experiment: Antifungal activity against Dipodascus capitatus after 3 days by broth microdilution method; conditions: 72 h
[6] = Antifungal activity against Trichosporon domesticum after 48 hrs by Etest; conditions: Apiotrichum domesticum; method in brief: as §1
[7] = tested on: Cutaneotrichosporon mucoides; experiment: Antifungal activity against Trichosporon mucoides after 48 hrs by broth microdilution method
Method in brief: (§2)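 CLSI M27-A3 broth microdilution. Isolates were identified by ITS1-5.8S-ITS2 sequencing, kept at −70°C in sterile water, and revived on potato dextrose or Sabouraud agar. Drug ranges in wells were 0.015–16 or 0.125–128 μg/ml, depending on the agent. Plates were incubated at 35°C and MICs read visually at 48 h. QC strains were C. krusei ATCC 6258 and C. parapsilosis ATCC 22019.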

Trichosporon inkin [8] = experiment: Antifungal activity against Trichosporon inkin after 48 hrs by Etest; method in brief: as §1
Magnusiomyces capitatus [9] = experiment: Antifungal activity against Dipodascus capitatus after 48 hrs by broth microdilution method; method in brief: as §2
Saccharomyces cerevisiae [10] = experiment: Antifungal activity against Saccharomyces cerevisiae after 48 hrs by Etest; method in brief: as §1
Saccharomyces cerevisiae [11] = experiment: Antifungal activity against Saccharomyces cerevisiae after 5 days by broth microdilution method; conditions: 120 h
Rhodotorula mucilaginosa [12] = experiment: Antifungal activity against Rhodotorula mucilaginosa after 48 hrs by broth microdilution method; method in brief: as §2
[13] = tested on: Cutaneotrichosporon mucoides; experiment: Antifungal activity against Trichosporon mucoides assessed as percent susceptible/dose-dependent isolates after 48 hrs by broth microdilution method
Method in brief: (§3)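 Broth microdilution MICs (CLSI, 35°C, visual read at 48 h) were sorted into categories using CLSI M27-A3 triazole breakpoints. Susceptible was ≤1 or ≤8 μg/ml, SDD was 2 or 16–32 μg/ml, and resistant was ≥4 or ≥64 μg/ml, depending on the agent. Each category is the percentage of isolates falling in it.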

[14] = Antifungal activity against Trichosporon domesticum after 48 hrs by broth microdilution method; conditions: Apiotrichum domesticum; method in brief: as §2
Rhodotorula mucilaginosa [15] = experiment: Antifungal activity against Rhodotorula mucilaginosa after 48 hrs by Etest; method in brief: as §1
[16] = tested on: Cutaneotrichosporon mucoides; experiment: Antifungal activity against Trichosporon mucoides assessed as percent susceptible isolates after 48 hrs by broth microdilution method; method in brief: as §3
[17] = Antifungal activity against Trichosporon jirovecii after 48 hrs by broth microdilution method; conditions: Cutaneotrichosporon jirovecii; method in brief: as §2
Trichosporon [18] = experiment: Antifungal activity against Trichosporon sp. after 3 days by broth microdilution method; conditions: 72 h
Trichosporon asahii [19] = experiment: Antifungal activity against Trichosporon asahii after 48 hrs by Etest; method in brief: as §1
Trichosporon asahii [20] = experiment: Antifungal activity against Trichosporon asahii after 48 hrs by broth microdilution method; method in brief: as §2
Trichosporon [21] = experiment: Antifungal activity against Trichosporon sp. after 4 days by Etest; conditions: 96 h
Trichosporon inkin [22] = experiment: Antifungal activity against Trichosporon inkin after 48 hrs by broth microdilution method; method in brief: as §2
Rhodotorula mucilaginosa [23] = experiment: Antifungal activity against Rhodotorula mucilaginosa after 7 days by Etest; conditions: 168 h
Saccharomyces cerevisiae [24] = experiment: Antifungal activity against Saccharomyces cerevisiae after 48 hrs by broth microdilution method; method in brief: as §2
[25] = tested on: Cutaneotrichosporon mucoides; experiment: Antifungal activity against Trichosporon mucoides after 48 hrs by Etest; method in brief: as §1

Question: What does the source list for `C[C@@H](c1ncncc1F)[C@](O)(Cn1cncn1)c1ccc(F)cc1F` [VORICONAZOLE]?
Answer: MIC50 [1]: 0.03 mg/L (≈ 0.0859 µM); MIC90 [1]: 0.125 mg/L (≈ 0.358 µM); MIC50 (Magnusiomyces capitatus [2]): 0.03 mg/L (≈ 0.0859 µM); MIC90 (Magnusiomyces capitatus [2]): 0.06 mg/L (≈ 0.172 µM); MIC50 (Rhodotorula mucilaginosa [3]): 2 mg/L (≈ 5.73 µM); MIC90 (Rhodotorula mucilaginosa [3]): 8 mg/L (≈ 22.9 µM); MIC50 (Magnusiomyces capitatus [4]): 0.03 mg/L (≈ 0.0859 µM); MIC90 (Magnusiomyces capitatus [4]): 0.06 mg/L (≈ 0.172 µM); MIC50 (Magnusiomyces capitatus [5]): 0.06 mg/L (≈ 0.172 µM); MIC90 (Magnusiomyces capitatus [5]): 0.25 mg/L (≈ 0.716 µM); MIC50 [6]: 0.03 mg/L (≈ 0.0859 µM); MIC90 [6]: 0.125 mg/L (≈ 0.358 µM); MIC50 [7]: 0.06 mg/L (≈ 0.172 µM); MIC90 [7]: 0.25 mg/L (≈ 0.716 µM); MIC50 (Trichosporon inkin [8]): 0.03 mg/L (≈ 0.0859 µM); MIC90 (Trichosporon inkin [8]): 0.125 mg/L (≈ 0.358 µM); MIC50 (Magnusiomyces capitatus [9]): 0.06 mg/L (≈ 0.172 µM); MIC90 (Magnusiomyces capitatus [9]): 0.25 mg/L (≈ 0.716 µM); MIC50 (Saccharomyces cerevisiae [10]): 0.03 mg/L (≈ 0.0859 µM); MIC90 (Saccharomyces cerevisiae [10]): 0.125 mg/L (≈ 0.358 µM); MIC50 (Saccharomyces cerevisiae [11]): 0.125 mg/L (≈ 0.358 µM); MIC90 (Saccharomyces cerevisiae [11]): 0.25 mg/L (≈ 0.716 µM); MIC50 (Rhodotorula mucilaginosa [12]): 2 mg/L (≈ 5.73 µM); MIC90 (Rhodotorula mucilaginosa [12]): 8 mg/L (≈ 22.9 µM); MIC50 [13]: 0.06 mg/L (≈ 0.172 µM); MIC90 [13]: 0.25 mg/L (≈ 0.716 µM); MIC50 [14]: 0.06 mg/L (≈ 0.172 µM); MIC90 [14]: 0.25 mg/L (≈ 0.716 µM); MIC50 (Rhodotorula mucilaginosa [15]): > 16 mg/L; MIC90 (Rhodotorula mucilaginosa [15]): > 16 mg/L; MIC50 [16]: 0.06 mg/L (≈ 0.172 µM); MIC90 [16]: 0.25 mg/L (≈ 0.716 µM); MIC50 [17]: 0.06 mg/L (≈ 0.172 µM); MIC90 [17]: 0.25 mg/L (≈ 0.716 µM); MIC50 (Trichosporon [18]): 0.06 mg/L (≈ 0.172 µM); MIC90 (Trichosporon [18]): 0.25 mg/L (≈ 0.716 µM); MIC50 (Trichosporon asahii [19]): 0.03 mg/L (≈ 0.0859 µM); MIC90 (Trichosporon asahii [19]): 0.125 mg/L (≈ 0.358 µM); MIC50 (Trichosporon asahii [20]): 0.06 mg/L (≈ 0.172 µM); MIC90 (Trichosporon asahii [20]): 0.25 mg/L (≈ 0.716 µM); MIC50 (Trichosporon [21]): 0.03 mg/L (≈ 0.0859 µM); MIC90 (Trichosporon [21]): 0.125 mg/L (≈ 0.358 µM); MIC50 (Trichosporon inkin [22]): 0.06 mg/L (≈ 0.172 µM); MIC90 (Trichosporon inkin [22]): 0.25 mg/L (≈ 0.716 µM); MIC50 (Rhodotorula mucilaginosa [23]): > 16 mg/L; MIC90 (Rhodotorula mucilaginosa [23]): > 16 mg/L; MIC50 (Saccharomyces cerevisiae [24]): 0.125 mg/L (≈ 0.358 µM); MIC90 (Saccharomyces cerevisiae [24]): 0.25 mg/L (≈ 0.716 µM); MIC50 [25]: 0.03 mg/L (≈ 0.0859 µM); MIC90 [25]: 0.125 mg/L (≈ 0.358 µM)

Question: What does the source list for `OC(Cn1cncn1)(Cn1cncn1)c1ccc(F)cc1F` [FLUCONAZOLE]?
Answer: MIC50 [1]: 1 mg/L (≈ 3.27 µM); MIC90 [1]: 4 mg/L (≈ 13.1 µM); MIC50 (Magnusiomyces capitatus [2]): 1 mg/L (≈ 3.27 µM); MIC90 (Magnusiomyces capitatus [2]): 4 mg/L (≈ 13.1 µM); MIC (Rhodotorula mucilaginosa [3]): > 128 mg/L; MIC50 (Rhodotorula mucilaginosa [3]): > 128 mg/L; MIC90 (Rhodotorula mucilaginosa [3]): > 128 mg/L; MIC50 (Magnusiomyces capitatus [4]): 1 mg/L (≈ 3.27 µM); MIC90 (Magnusiomyces capitatus [4]): 4 mg/L (≈ 13.1 µM); MIC50 (Magnusiomyces capitatus [5]): 4 mg/L (≈ 13.1 µM); MIC90 (Magnusiomyces capitatus [5]): 16 mg/L (≈ 52.2 µM); MIC50 [6]: 1 mg/L (≈ 3.27 µM); MIC90 [6]: 4 mg/L (≈ 13.1 µM); MIC50 [7]: 2 mg/L (≈ 6.53 µM); MIC90 [7]: 8 mg/L (≈ 26.1 µM); MIC50 (Trichosporon inkin [8]): 1 mg/L (≈ 3.27 µM); MIC90 (Trichosporon inkin [8]): 4 mg/L (≈ 13.1 µM); MIC50 (Magnusiomyces capitatus [9]): 4 mg/L (≈ 13.1 µM); MIC90 (Magnusiomyces capitatus [9]): 16 mg/L (≈ 52.2 µM); MIC50 (Saccharomyces cerevisiae [10]): 4 mg/L (≈ 13.1 µM); MIC90 (Saccharomyces cerevisiae [10]): 64 mg/L (≈ 209 µM); MIC50 (Saccharomyces cerevisiae [11]): 4 mg/L (≈ 13.1 µM); MIC90 (Saccharomyces cerevisiae [11]): 16 mg/L (≈ 52.2 µM); MIC (Rhodotorula mucilaginosa [12]): > 128 mg/L; MIC50 (Rhodotorula mucilaginosa [12]): > 128 mg/L; MIC90 (Rhodotorula mucilaginosa [12]): > 128 mg/L; MIC50 [13]: 2 mg/L (≈ 6.53 µM); MIC90 [13]: 8 mg/L (≈ 26.1 µM); MIC50 [14]: 2 mg/L (≈ 6.53 µM); MIC90 [14]: 8 mg/L (≈ 26.1 µM); MIC (Rhodotorula mucilaginosa [15]): > 128 mg/L; MIC50 (Rhodotorula mucilaginosa [15]): > 128 mg/L; MIC90 (Rhodotorula mucilaginosa [15]): > 128 mg/L; MIC50 [16]: 2 mg/L (≈ 6.53 µM); MIC90 [16]: 8 mg/L (≈ 26.1 µM); MIC50 [17]: 2 mg/L (≈ 6.53 µM); MIC90 [17]: 8 mg/L (≈ 26.1 µM); MIC50 (Trichosporon [18]): 2 mg/L (≈ 6.53 µM); MIC90 (Trichosporon [18]): 8 mg/L (≈ 26.1 µM); MIC50 (Trichosporon asahii [19]): 1 mg/L (≈ 3.27 µM); MIC90 (Trichosporon asahii [19]): 4 mg/L (≈ 13.1 µM); MIC50 (Trichosporon asahii [20]): 2 mg/L (≈ 6.53 µM); MIC90 (Trichosporon asahii [20]): 8 mg/L (≈ 26.1 µM); MIC50 (Trichosporon [21]): 1 mg/L (≈ 3.27 µM); MIC90 (Trichosporon [21]): 4 mg/L (≈ 13.1 µM); MIC50 (Trichosporon inkin [22]): 2 mg/L (≈ 6.53 µM); MIC90 (Trichosporon inkin [22]): 8 mg/L (≈ 26.1 µM); MIC (Rhodotorula mucilaginosa [23]): > 128 mg/L; MIC50 (Rhodotorula mucilaginosa [23]): > 128 mg/L; MIC90 (Rhodotorula mucilaginosa [23]): > 128 mg/L; MIC50 (Saccharomyces cerevisiae [24]): 4 mg/L (≈ 13.1 µM); MIC90 (Saccharomyces cerevisiae [24]): 16 mg/L (≈ 52.2 µM); MIC50 [25]: 1 mg/L (≈ 3.27 µM); MIC90 [25]: 4 mg/L (≈ 13.1 µM)
